Our source for the inhibition, EC50 and IC50 values is ChEMBL document CHEMBL1130403, “Synthesis and biological activity of novel nonnucleoside inhibitors of HIV-1 reverse transcriptase. 2-Aryl-substituted benzimidazoles” (J Med Chem, 1997).

Some results are limits rather than exact numbers.

Test [1] concerns the target Human immunodeficiency virus type 1 reverse transcriptase (Human immunodeficiency virus 1) (UniProt Q72547). The test is described as follows: Inhibition of HIV-1 (wild type) reverse transcriptase at 10 uMol. The note with it: 10 uM. Summed up: (§1)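 Purified heterodimer RT (0.015 mg/mL) incubated with or without inhibitor (10 μM) in 25 mM Tris pH 8.0, 75 mM KCl, 8 mM MgCl₂, 2 mM DTT, 0.1 mg/mL BSA, CHAPS, 0.1 units poly(rC)-oligo(dG), 0.01 mM dGTP plus [α-³⁵S]-dGTP; 30 min, 37 °C. Nucleotide incorporation expressed relative to no-inhibitor control.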

A further test has as its system CEM-SS. In words: In vitro 50% cellular protection of CEM-SS cells from HIV-1 induced cytopathicity. The class given is functional, cell-based. Conditions: Homo sapiens.
Test [2] addresses Human immunodeficiency virus type 1 reverse transcriptase (Human immunodeficiency virus 1, UniProt Q72547). In words: The quantity of compound required to reduce WT Reverse transcriptase activity by 50%. Summed up:
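RNA-dependent DNA polymerase activity of purified heterodimer RT (0.015 mg/mL) at various inhibitor concentrations; 25 mM Tris pH 8.0, 75 mM KCl, 8 mM MgCl₂, 2 mM DTT, 0.1 mg/mL BSA, CHAPS, poly(rC)-oligo(dG) template-primer, 0.01 mM dGTP with [α-³⁵S]-dGTP tracer; 30 min at 37 °C; radiolabel incorporation read.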

Test [3] deals with Human immunodeficiency virus type 1 reverse transcriptase (Human immunodeficiency virus 1) (UniProt Q72547). In words: Compound is evaluated for the percent inhibition of HIV-1 WT Reverse transcriptase at 10 uM drug concentration. Summed up:
as §1

For test [4] the target is unchanged. The test is described as follows: Compound is evaluated for the percentage of inhibition of HIV-1 WT Reverse transcriptase at 10 uM drug concentration. Summed up:
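Purified heterodimer HIV-1 WT RT (0.015 mg/mL), RNA-dependent DNA polymerase assay; poly(rC)-oligo(dG) template-primer (0.1 units), 0.01 mM dGTP plus [α-³⁵S]-dGTP, in 25 mM Tris pH 8.0, 75 mM KCl, 8 mM MgCl₂, 2 mM DTT, 0.1 mg/mL BSA, CHAPS; 30 min, 37 °C. Nucleotide incorporation relative to no-inhibitor control gives % inhibition.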

For orientation: inhibition means the share of the control response that was lost under treatment. A high value points to a response far below the control. The molecule `Cc1cccc2c1nc(-c1c(F)cccc1F)n2Cc1cccnc1` registered an inhibition in test [1] of 43%.

In test [1], `Cc1cccc2c1nc(-c1ccc3ccccc3c1)n2Cc1c(F)cccc1F` displayed an inhibition of 8%.

The molecule `Cc1cccc2c1nc(C=O)n2Cc1c(F)cccc1F` gave an inhibition in test [1] of 59%.

The EC50 is the concentration giving half of the maximal effect. For orientation: IC50 means the concentration that inhibits the measured activity by half. Low readings indicate inhibition by little substance, high ones a need for much substance. In the test with CEM-SS, `Fc1cccc(F)c1Cn1c(-c2ccccc2)nc2ccccc21` came in with an EC50 of 6060 nM. Further, in test [2], 16000 nM corresponded to half-maximal inhibition (IC50). This molecule also gave an inhibition in test [3] of 77%.

`Cc1cccc2c1nc(C(C)C)n2Cc1c(F)cccc1F` registered an inhibition in test [1] of 53%.

The molecule `Cc1cccc2c1nc(-c1cccc3ccccc13)n2Cc1c(F)cccc1F` had an inhibition in test [1] of 2%.

Consider `Fc1cccc(F)c1COCc1nc2ccccc2n1Cc1c(F)cccc1F`, for which the inhibition in test [1] stood at 7%.

Turning to `Cc1cccc2c1nc(-c1c(F)cccc1F)n2S(=O)(=O)c1ccccc1`, in test [1], the inhibition amounted to 39%.

`Fc1cccc(F)c1Cn1c(-c2c(F)cccc2F)nc2ccccc21`: the EC50 in the test on CEM-SS is 1700 nM. Moreover, in test [1], the inhibition was 93%. The 50% inhibitory concentration (IC50) in test [2] stood at 110 nM.

`Cc1cccc2c1nc(CO)n2Cc1c(F)cccc1F` had an inhibition in test [1] of 12%.

The molecule `Cc1cccc2c1nc(-c1c(F)cccc1F)n2Cc1c(F)cccc1F` had an EC50 in the test on CEM-SS of 440 nM. The molecule also yielded an inhibition in test [1] of 92%. Besides, the midpoint of inhibition in test [2], the IC50, lay at 200 nM.

The molecule `Cc1cccc2c1nc(-c1c(F)cccc1F)n2Cc1c(F)c(F)c(F)c(F)c1F` displayed an inhibition in test [1] of 36%.

With `Cc1cccc2c1nc(-c1ccc(C#N)cc1)n2Cc1c(F)cccc1F`, the inhibition in test [1] is 26%.

`Cc1cccc2c1nc(-c1ccncc1)n2Cc1c(F)cccc1F` had an EC50 with CEM-SS of 3500 nM. The inhibition in test [1] was 70%.

The molecule `Cc1ccccc1-c1nc2ccccc2n1Cc1c(F)cccc1F` yielded an inhibition in test [1] of 71%.

As for `Cc1nc2ccccc2n1Cc1c(F)cccc1F`, in test [1], the inhibition came to 22%.

The molecule `O=S(=O)(c1ccccc1)n1c(-c2c(F)cccc2F)nc2ccccc21` gave an inhibition in test [1] of 52%.

Regarding `Cc1cccc2c1nc(-c1cccnc1)n2Cc1c(F)cccc1F`, the EC50 in the test on CEM-SS stood at 31600 nM. Also, the inhibition in test [1] stood at 35%.

In turn, `Cc1cccc2c1nc(-c1c(F)cccc1F)n2Cc1ccccc1` yielded an EC50 in the test on CEM-SS of 750 nM. Besides, the inhibition in test [1] was 87%. Also, the IC50 in test [2] is 1600 nM.

As for `Fc1cccc(F)c1C1SCc2nc3ccccc3n21` (centres undefined) [THIAZOLOBENZIMIDAZOLE], a half-maximal response in the test on CEM-SS (EC50) required 520 nM. The molecule further showed an IC50 in test [2] of 500 nM. In addition, in test [4], the inhibition is 84%.

In the case of `O=C(c1c(F)cccc1F)n1c(-c2c(F)cccc2F)nc2ccccc21`, in test [1], the inhibition worked out at 8%.

In turn, `Fc1cccc(F)c1-c1nc2ccccc2n1Cc1ccccc1` came in with an EC50 in the test on CEM-SS above 32000 nM. The molecule also showed an inhibition in test [1] of 71%. Further, 18600 nM corresponded to half-maximal inhibition in test [2] (IC50).

As for `Cc1cccc2c1ncn2Cc1c(F)cccc1F`, the inhibition in test [1] was found to be 40%.

The molecule `Cc1cccc2c1nc(-c1c(F)cccc1F)n2Cc1c(Cl)cccc1Cl` returned an EC50 with CEM-SS of 3160 nM. In test [1], this molecule yielded an inhibition of 58%.
